The values below come from ChEMBL document CHEMBL4270592, “8-Aryl-6-chloro-3-nitro-2-(phenylsulfonylmethyl)imidazo[1,2-a]pyridines as potent antitrypanosomatid molecules bioactivated by type 1 nitroreductases” (Eur J Med Chem, 2018).

Where only a bound is given, the exact number is not on record here.

In one series the test system is HepG2. Put plainly: Cytotoxicity against human HepG2 cells assessed as reduction in cell viability after 72 hrs by MTT assay. The conditions noted are these: hepg2, 72 h. Format: cell-based. Summed up:
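HepG2 cells in RPMI with 10% FCS, L-glutamine and penicillin/streptomycin, 37 °C, 6% CO2. After 24 h, compounds in DMSO (final <0.5% v/v) added for 72 h, in duplicate. Precipitate checked, MTT (0.5 mg/mL) 2 h, formazan dissolved in DMSO, A570 with 630 nm reference. Viability as % of untreated control; CC50 from dose-response curve; doxorubicin positive control.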
On the technique in general: Tetrazolium dyes change colour on reduction, which living cells bring about.

A short description of series [1]: Selectivity index, ratio of CC50 for human HepG2 cells to IC50 for axenic amastigote stage of Leishmania infantum. To be noted: read-out: Ratio CC50/IC50. Format: toxicity.
In series [2] the test system is Trypanosoma brucei brucei. Description: Antitrypanosomal activity against trypomastigote stage of Trypanosoma brucei brucei AnTat 1.9 assessed as decrease in parasite viability after 69 hrs by Alamar blue assay. The conditions noted are these: AnTat 1.9, 69 h. Format: functional, organism-based. Put shortly:
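AnTat 1.9 in MEM with Earle's salts plus 0.5 mM mercaptoethanol, 1.5 mM L-cysteine, 0.05 mM bathocuproine sulfate and 20% heat-inactivated horse serum, 37 °C, 5% CO2. Seeded 2000 parasites/100 µL with compounds in DMSO, in duplicate, 69 h, then Alamar Blue for 5 h.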

Series [3] can be described thus: Selectivity index, ratio of CC50 for human HepG2 cells to IC50 for trypomastigote stage of Trypanosoma brucei brucei AnTat 1.9. The series is classed as toxicity. To be noted: read-out: Ratio CC50/IC50.
Series [4] relates to Leishmania donovani. Description: Antileishmanial activity against promastigote stage of Leishmania donovani MHOM/IN/00/DEVI assessed as inhibition of parasite metabolic activity after 72 hrs by MTT assay. The series is classed as functional, organism-based. Put shortly:
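MHOM/IN/00/DEVI log-phase promastigotes in Schneider's medium with 20% FCS, 2 mM L-glutamine and antibiotics. Seeded at 10⁶ parasites/mL with compounds in DMSO (final <0.5% v/v), in duplicate, 72 h at 27 °C. MTT added for 4 h, stopped with 50% isopropanol–10% SDS, A570 read. IC50 by nonlinear regression, mean of three independent experiments.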

A short description of series [5]: Selectivity index, ratio of CC50 for human HepG2 cells to IC50 for promastigote stage of Leishmania donovani MHOM/IN/00/DEVI. The series is classed as toxicity. To be noted: read-out: Ratio CC50/IC50.
The test system of series [6] is Leishmania donovani. Description: Antileishmanial activity against intramacrophage amastigote stage of Leishmania donovani infected in human THP1 cells after 120 hrs by Giemsa staining based microscopy. Format: functional, organism-based. To be noted: THP-1, 120 h. Put shortly:
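THP-1 cells differentiated with PMA (final 50 ng/mL) for 48 h at 37 °C, 6% CO2. Infected 10:1 with L. donovani promastigotes acidified 24 h at 27 °C in Schneider 20% FCS pH 5.4. After 24 h, compounds added in duplicate (DMSO <0.5% v/v) for 120 h.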

A short description of series [7]: Selectivity index, ratio of CC50 for human HepG2 cells to IC50 for intramacrophage amastigote stage of Leishmania donovani infected in human THP1 cells. Format: toxicity, cell-based. The conditions noted are these: read-out: Ratio CC50/IC50.
Series [8] in a line: (§1) Cytotoxicity against human THP1 cells assessed as reduction in cell viability after 72 hrs by MTT assay. Format: cell-based, THP-1. To be noted: THP1 cells. Summed up: (§2)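 THP1 cells in complete RPMI with PMA (final 50 ng/mL) at 10⁶ cells/mL, differentiated 48 h. Compounds in DMSO (final <0.5% v/v) then added for 72 h at 37 °C. MTT (0.5 mg/mL in FCS-free medium) 2 h, formazan dissolved in DMSO, A570 with 630 nm reference. Viability as % of untreated control; CC50 from dose-response curve; doxorubicin positive control.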

Series [9] is described as follows: Electrochemical behavior of the compound assessed as redox potential corrected toward normal hydrogen electrode by cyclic voltammetry. The series is classed as physicochemical.
Another series deals with Leishmania infantum. Put plainly: Antileishmanial activity against axenic amastigote stage of Leishmania infantum assessed as inhibition of parasite metabolic activity after 48 hrs by luciferase reporter gene based luminescence assay. The series is classed as functional, organism-based. Put shortly: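 L. infantum promastigotes in log phase switched to RPMI 1640 pH 5.4 for 24 h at 24 °C, then 24 h at 37 °C to give axenic amastigotes. Seeded at 2.106 parasites/mL with compounds in DMSO (final <0.5% v/v), in duplicate, 48 h at 37 °C. Wells checked for precipitate, luciferase luminescence read, IC50 by non-linear regression as mean.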
Background: Reporter assays use an easily measured gene product as a stand-in for the process of interest.

For the next series, the system named is THP-1. The series is described as §1. Format: cell-based. The conditions noted are these: thp-1, 72 h. Summed up:
as §2

In series [10] the test system is Leishmania donovani. Put plainly: Antileishmanial activity against wild type promastigote stage of Leishmania donovani MHOM/SD/62/1S-CL2D LdBOB after 72 hrs by resazurin dye based assay. The series is classed as functional, organism-based. Summed up: (§3)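 Clonal L. donovani LdBOB promastigotes grown at 26 °C in modified M199. NTR1 and NTR2 overexpressers kept in nourseothricin 100 µg/mL. Triplicate 10 mL cultures seeded at 5×10^4 parasites/mL with drug for 72 h. Aliquots received 50 µM resazurin, read by fluorescence (ex 528/em 590 nm) after 4 h. Background-corrected 2-parameter fit gave EC50; at least two repeats, mean ± SD.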

Series [11] in a line: Substrate activity at recombinant type-1 nitroreductase in promastigote stage of Leishmania donovani MHOM/SD/62/1S-CL2D LdBOB assessed as inhibition of parasite growth after 72 hrs by resazurin dye based assay. Summed up: as §3
The nature of series [12]: Substrate activity at recombinant nitroreductase 2 in promastigote stage of Leishmania donovani MHOM/SD/62/1S-CL2D LdBOB assessed as inhibition of parasite growth after 72 hrs by resazurin dye based assay. Put shortly:
as §3
(In general: The colour change of resazurin is a common sign of viable cells or microbes.)

Series [13] in a line: Selectivity ratio of IC50 for wild type promastigote stage of Leishmania donovani MHOM/SD/62/1S-CL2D LdBOB to substrate activity at recombinant type-1 nitroreductase in promastigote stage of Leishmania donovani MHOM/SD/62/1S-CL2D LdBOB. The series is classed as toxicity. Put shortly:
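LdBOB promastigotes grown at 26 °C in modified M199. NTR1- and NTR2-overexpressing lines were kept with 100 µg/mL nourseothricin. Triplicate 10 mL cultures seeded at 5×10^4 parasites/mL with drug for 72 h. Aliquots given 50 µM resazurin, fluorescence (ex 528/em 590 nm) read after 4 h. EC50 from a background-corrected 2-parameter fit; at least two repeats, mean plus SD.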

Series [14] has as its system Trypanosoma brucei brucei. Description: […] activity against wild type bloodstream form of Trypanosoma brucei brucei S427 after 72 hrs. To be noted: S427, 72 h. Format: functional, organism-based. Put shortly:
(§4)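 Bloodstream-form T. brucei single marker S427 (T7RPOL TETR NEO) cultured at 37 °C in HMI9-T with 2.5 µg/mL G418. NTR1-overexpressing line kept in 2.5 µg/mL phleomycin and induced with 1 µg/mL tetracycline 48 h before the assay. Triplicate cultures seeded at 1×10^5 cells/mL with inhibitor; cell densities counted after 72 h to give EC50.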

Series [15] in a line: Substrate activity at recombinant type-1 nitroreductase in bloodstream form of Trypanosoma brucei brucei S427 assessed as inhibition of parasite growth after 72 hrs. Put shortly: as §4
Series [16] concerns Trypanosoma brucei brucei. Put plainly: Selectivity ratio of IC50 for wild type bloodstream form of Trypanosoma brucei brucei S427 to substrate activity at recombinant type-1 nitroreductase in bloodstream form of Trypanosoma brucei brucei S427. Summed up: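 Bloodstream-form single-marker S427 grown at 37 °C in HMI9-T with 2.5 µg/mL G418. The NTR1-overexpressing line was also given 2.5 µg/mL phleomycin and induced with 1 µg/mL tetracycline 48 h before assay. Triplicate cultures seeded at 1×10^5 cells/mL with inhibitor; cell densities determined after 72 h to give EC50 for wild-type and NTR1 lines.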

One may read the CC50 as the concentration giving 50% cytotoxicity. As usually defined, the IC50 is the concentration at which inhibition is half-maximal. As for `CSc1ccc(OCc2ncc([N+](=O)[O-])n2C)cc1` [FEXINIDAZOLE], the CC50 in the series on HepG2 was more than 200 µM. In addition, the selectivity ratio in [1] is more than 58.8; in series [3], more than 333; in series [5] it was more than 167; in series [7] it was more than 50. Also, the figures for the IC50 (in series [2]; with Leishmania donovani [4]; in the series on Leishmania donovani [6]) were 600 nM, 1200 nM and more than 50 µM, respectively. For the same compound, the CC50 at 72 h in [8] amounted to 3.6 µM. The Activity in [9] is on record as -0.83 V.
In the case of `O=[N+]([O-])c1c(CS(=O)(=O)c2ccccc2)nc2c(-c3ccncc3)cc(Cl)cn12`, the concentration for half-maximal inhibition (IC50) with Leishmania infantum was determined as 3000 nM; in series [2], 250 nM; with Leishmania donovani [4], 1200 nM; in the series with Leishmania donovani [6], 2.3 µM; in the series with Leishmania donovani [10], 1500 nM; in [11], 40 nM. Also, the half-maximal inhibitory concentration (IC50) in series [12] turned out to be 2000 nM. In addition, the CC50 was more than 50 µM in the series on HepG2 and more than 25 µM in the series with THP-1. In addition, the selectivity ratio in [1] was more than 16.7; in [3], more than 200; in series [5], more than 41.7; in series [7] it was more than 21.7. In series [13], the Ratio IC50 lay within 20 to 40. In addition, the Activity in [9] is given as -0.64 V.
Take `CC1CS(=O)(=O)CCN1/N=C/c1ccc([N+](=O)[O-])o1` (centres undefined) [NIFURTIMOX]: the IC50 in [14] came to 1870 nM; in series [15], 600 nM.
With `O=[N+]([O-])c1c(CS(=O)(=O)c2ccccc2)nc2c(-c3ccccc3CO)cc(Cl)cn12`, the half-inhibitory concentration (IC50) in the series with Leishmania infantum was more than 10000 nM; in series [2], 160 nM; in [14] it was 390 nM; in series [15] it was 190 nM. Besides, the CC50 in the series on HepG2 is 88 µM. The figures for the selectivity ratio in [1] and in series [3] were less than 8.8 and 550, respectively. Also, in series [16], the Ratio IC50 was 2. The Activity in [9] was -0.7 V.
Consider `O=[N+]([O-])c1c(CS(=O)(=O)c2ccccc2)nc2c(-c3cccc(CO)c3)cc(Cl)cn12`, for which the figures for the CC50 in the series with HepG2 and with THP-1 were more than 25 µM and more than 15 µM, respectively. In addition, the selectivity ratio in series [1] is more than 17.9; in [3], more than 167; in [5], more than 19.2. The concentration for half-maximal inhibition (IC50) in series [2] is 150 nM; with Leishmania donovani [4], 1300 nM; in the series with Leishmania donovani [6] it was more than 10 µM; in the series on Leishmania donovani [10], 1400 nM; in [11], 70 nM; in [12] it was 1900 nM. Moreover, the Ratio IC50 in [13] was 20 to 40. For the same compound, the Activity in [9] is -0.7 V.
